In ChEMBL document CHEMBL1124479, “N-[(arylmethoxy)phenyl] and N-[(arylmethoxy)naphthyl] sulfonamides: potent orally active leukotriene D4 antagonists of novel structure” (J Med Chem, 1989):

Tests used:
Cavia porcellus [1] = experiment: Inhibitory dose of the intraduodenally administered compound (10 min before giving agonist) that produced a 50% inhibition of leukotriene D4 induced bronchoconstriction in guinea pigs; assay type: functional; details: intraduodenal, read-out: ID50 (the source's name)
Outline: (§1)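 Guinea pigs, intraduodenal dosing, with LTD4 or ovalbumin challenge. ID50 is the dose of antagonist giving 50% inhibition of the induced bronchoconstriction.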

Cavia porcellus [2] = experiment: Relative inhibitor potency of the intragastrically administered compound with Wy-48,252 against leukotriene D4 induced bronchoconstriction in guinea pigs; assay type: functional
Outline: (§2)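 Intragastric dosing of awake guinea pigs 120 min before agonist (95 min before anesthetic), with LTD4 or ovalbumin challenge.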

Cavia porcellus [3] = experiment: Inhibitory dose of the intraduodenally administered compound (10 min before giving agonist) that produced a 50% inhibition of ovalbumin induced bronchoconstriction in guinea pigs; assay type: functional; details: intraduodenal, read-out: ID50 (the source's name); outline: as §1
Cavia porcellus [4] = experiment: Relative inhibitor potency of the intragastrically administered compound with Wy-48,252 against ovalbumin induced bronchoconstriction in guinea pigs; assay type: functional; outline: as §2
Cavia porcellus [5] = experiment: Inhibitory dose of the intragastrically administered compound (120 min before giving agonist) that produced a 50% inhibition of leukotriene D4 induced bronchoconstriction in guinea pigs; assay type: functional; details: po, read-out: ID50 (the source's name)
Outline: (§3)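 Guinea pigs, awake, dosed intragastrically 120 min before agonist challenge (95 min before anesthetic). The LTD4 challenge was given intravenously; ovalbumin served as antigen. ID50 is the dose giving 50% inhibition of LTD4- or ovalbumin-induced bronchoconstriction.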

Cavia porcellus [6] = experiment: Inhibitory dose of the intragastrically administered compound (120 min before giving agonist) that produced a 50% inhibition of ovalbumin induced bronchoconstriction in guinea pigs; assay type: functional; details: po, read-out: ID50 (the source's name); outline: as §3
Cavia porcellus [7] = experiment: Relative inhibitor potency of the intraduodenally administered compound with Wy-48,252 against ovalbumin induced bronchoconstriction in guinea pigs; assay type: functional
Cavia porcellus [8] = experiment: Relative inhibitor potency of the intraduodenally administered compound with Wy-48,252 against leukotrien D4 induced bronchoconstriction in guinea pigs; assay type: functional
Cavia porcellus [9] = experiment: Inhibition of ovalbumin-induced bronchoconstriction when compound was administered intraduodenally at a dose of 25 mg/kg in guinea pig; assay type: functional; details: route intraduodenal
Outline: (§4)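 Single-dose screen in guinea pigs, with n animals per group. Significance versus control used a two-tailed Student's t test (p < 0.05), or one-way ANOVA with contrasts based on each treatment's difference from its own control mean.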

Cavia porcellus [10] = experiment: Inhibition of ovalbumin-induced bronchoconstriction when compound was administered perorally at a dose of 25 mg/kg in guinea pig; assay type: functional; details: route oral; outline: as §4
Cavia porcellus [11] = experiment: Inhibition of Leukotriene D4 induced bronchoconstriction when compound was administered perorally at a dose of 25 mg/kg in guinea pig; assay type: functional; details: route oral; outline: as §4
Cavia porcellus [12] = experiment: Inhibition of Leukotriene D4 induced bronchoconstriction in guinea pig by 50 mg/kg i.d.; details: at 50 mg/kg
Cavia porcellus [13] = experiment: Relative inhibitor potency of the intraduodenally administered compound with Wy-48,252 against lovalbumininduced bronchoconstriction in guinea pigs; assay type: functional
Mus musculus = experiment: Percent inhibition of TPA-induced inflammation at 1 mg/ear in the mouse ear edema; assay type: functional
Cavia porcellus [14] = experiment: Inhibitory dose of intraduodenally administered compound (10 min before giving agonist) that produced a 50% inhibition of leukotriene D4 induced bronchoconstriction in guinea pig; assay type: functional; details: intraduodenal, read-out: ID50 (the source's name); outline: as §1
[15] = Disassociation constant was determined; assay type: ADME
Outline: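 Isolated guinea pig trachea, pretreated with indomethacin and L-cysteine, contracted with LTD4. Antagonism was expressed as a pKB value.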

Cavia porcellus [16] = experiment: Inhibitory dose of the intraduodenally administered compound (10 min before giving agonist)that produced a 50% inhibition of ovalbumin induced bronchoconstriction in guinea pigs; assay type: functional; details: intraduodenal, read-out: ID50 (the source's name); outline: as §1
Cavia porcellus [17] = experiment: Inhibition of ovalbumin-induced bronchoconstriction when compound was administered perorally at a dose of 50 mg/kg in guinea pig; assay type: functional; details: route oral; outline: as §4
Rattus norvegicus = experiment: Percent inhibition of compound (50 mg/kg) in the rat carrageenan paw edema assay; assay type: functional
Outline: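 Rat carrageenan paw edema, with compound given intragastrically. Read-out is percent inhibition of edema.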

[18] = target: T1, Polyunsaturated fatty acid 5-lipoxygenase (Rattus norvegicus, UniProt P12527); experiment: Inhibitory concentration to inhibit 5-lipoxygenase in the rat
T1 sequence (P12527 whole entry): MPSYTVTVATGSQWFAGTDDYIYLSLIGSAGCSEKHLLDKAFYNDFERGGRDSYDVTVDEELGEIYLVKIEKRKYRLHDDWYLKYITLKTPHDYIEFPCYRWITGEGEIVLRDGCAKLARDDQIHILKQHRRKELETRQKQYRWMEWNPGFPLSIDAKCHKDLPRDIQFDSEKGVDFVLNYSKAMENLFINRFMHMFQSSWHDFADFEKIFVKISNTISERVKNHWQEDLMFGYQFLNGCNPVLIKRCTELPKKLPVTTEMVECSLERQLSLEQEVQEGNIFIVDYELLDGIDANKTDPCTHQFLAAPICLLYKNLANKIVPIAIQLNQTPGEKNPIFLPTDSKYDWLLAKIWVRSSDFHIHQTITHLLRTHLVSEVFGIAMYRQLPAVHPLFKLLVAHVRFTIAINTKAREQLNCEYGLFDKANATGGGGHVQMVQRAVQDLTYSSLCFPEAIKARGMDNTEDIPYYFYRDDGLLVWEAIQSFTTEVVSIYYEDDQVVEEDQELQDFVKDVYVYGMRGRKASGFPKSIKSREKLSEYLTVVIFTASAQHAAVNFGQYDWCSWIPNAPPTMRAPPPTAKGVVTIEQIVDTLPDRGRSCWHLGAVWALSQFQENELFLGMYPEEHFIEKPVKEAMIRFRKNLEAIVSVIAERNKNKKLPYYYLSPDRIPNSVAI
Outline: (§5)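 Rat PMN assay, measuring 5-lipoxygenase and cyclooxygenase activity. IC50 values are in μM.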

Cyclooxygenase = target: T2, Cyclooxygenase (Rattus norvegicus, UniProt P35355+Q63921); experiment: Inhibitory concentration to inhibit Prostaglandin G/H synthase in the rat; assay type: protein assay; outline: as §5
T2 sequence (P35355 whole entry): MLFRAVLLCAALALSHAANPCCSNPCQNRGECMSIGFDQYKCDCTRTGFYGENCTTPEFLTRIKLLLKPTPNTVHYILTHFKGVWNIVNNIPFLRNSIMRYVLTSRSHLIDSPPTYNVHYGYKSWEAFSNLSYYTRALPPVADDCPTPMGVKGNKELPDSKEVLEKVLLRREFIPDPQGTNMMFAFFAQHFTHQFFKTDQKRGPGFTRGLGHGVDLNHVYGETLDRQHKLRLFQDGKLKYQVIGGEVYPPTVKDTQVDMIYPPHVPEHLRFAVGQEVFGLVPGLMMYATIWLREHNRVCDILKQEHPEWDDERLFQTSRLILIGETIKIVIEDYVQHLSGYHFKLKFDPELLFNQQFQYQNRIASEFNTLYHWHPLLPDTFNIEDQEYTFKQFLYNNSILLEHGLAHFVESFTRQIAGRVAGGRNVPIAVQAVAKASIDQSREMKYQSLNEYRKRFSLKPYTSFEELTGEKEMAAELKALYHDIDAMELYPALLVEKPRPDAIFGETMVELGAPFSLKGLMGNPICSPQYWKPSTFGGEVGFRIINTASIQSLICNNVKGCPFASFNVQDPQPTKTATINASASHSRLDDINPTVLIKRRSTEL
T2 sequence (Q63921 whole entry): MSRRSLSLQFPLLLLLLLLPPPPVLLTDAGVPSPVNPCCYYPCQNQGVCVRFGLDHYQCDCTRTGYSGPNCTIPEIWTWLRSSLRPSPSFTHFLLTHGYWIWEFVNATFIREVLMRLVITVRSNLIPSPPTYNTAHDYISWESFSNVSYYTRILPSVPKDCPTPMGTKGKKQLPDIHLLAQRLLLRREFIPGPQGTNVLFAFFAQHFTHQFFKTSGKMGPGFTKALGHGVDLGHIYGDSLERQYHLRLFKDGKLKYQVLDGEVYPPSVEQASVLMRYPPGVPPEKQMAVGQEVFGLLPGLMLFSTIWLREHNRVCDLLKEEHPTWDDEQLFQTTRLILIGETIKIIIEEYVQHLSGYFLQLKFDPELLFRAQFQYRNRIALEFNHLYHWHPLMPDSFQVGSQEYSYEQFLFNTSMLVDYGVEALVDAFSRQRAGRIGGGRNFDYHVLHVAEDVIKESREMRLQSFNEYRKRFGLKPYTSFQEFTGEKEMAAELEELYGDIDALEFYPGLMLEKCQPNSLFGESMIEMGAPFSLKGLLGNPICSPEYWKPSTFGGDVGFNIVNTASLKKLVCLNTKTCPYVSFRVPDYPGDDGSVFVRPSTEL

Cavia porcellus [19] = experiment: Inhibition of ovalbumin-induced bronchoconstriction when compound was administered intraduodenally at a dose of 50 mg/kg in guinea pig; assay type: functional; details: route intraduodenal; outline: as §4

`CCCc1c(OCCCCc2nnn[nH]2)ccc(C(C)=O)c1O` [TOMELUKAST] gave an ED50 (Cavia porcellus [1]) of 6 mg/kg, a Relative inhibitor potency (Cavia porcellus [2]) of 1 and an ED50 (Cavia porcellus [3]) of 19 mg/kg. For the same molecule, the Relative inhibitor potency (Cavia porcellus [4]) was 1, the ED50 (Cavia porcellus [5]) was 32 mg/kg and the ED50 (Cavia porcellus [6]) was 38 mg/kg. For the same molecule, the Relative inhibitor potency (Cavia porcellus [7]) was 1 and the Relative inhibitor potency (Cavia porcellus [8]) was 1.

Molecule `O=S(=O)(Nc1cccc(OCc2ncc3ccccc3n2)c1)C(F)(F)F` has an inhibition in vivo at 25 mg/kg (Cavia porcellus [9]) of 78%, an inhibition in vivo at 25 mg/kg (Cavia porcellus [10]) of 23% and an inhibition in vivo at 25 mg/kg (Cavia porcellus [11]) of 97%.

`O=S(=O)(Nc1ccc2ccc(OCc3ccc4ccccc4n3)cc2c1)C(F)(F)F` showed an inhibition (Cavia porcellus [12]) of 99%, a Relative inhibitor potency (Cavia porcellus [13]) of 41 and an Inhibition (Mus musculus) of 34%. The ED50 (Cavia porcellus [14]) was 1.4 mg/kg, the Relative inhibitor potency (Cavia porcellus [2]) was 128 and the pKB [15] was 7.04. For the same molecule, the ED50 (Cavia porcellus [16]) was 0.46 mg/kg, the inhibition in vivo at 50 mg/kg (Cavia porcellus [17]) was 83% and the Inhibition (Rattus norvegicus) was 63%. It also gave a Relative inhibitor potency (Cavia porcellus [4]) of 6, an ED50 (Cavia porcellus [5]) of 0.25 mg/kg and an ED50 (Cavia porcellus [6]) of 6.1 mg/kg. The IC50 [18] was 230 nM, the Relative inhibitor potency (Cavia porcellus [8]) was 4 and the IC50 (Cyclooxygenase) was 11900 nM. It also gave an inhibition in vivo at 50 mg/kg (Cavia porcellus [19]) of 86%.
